Results on 16 compounds are retold here after ChEMBL document CHEMBL1156886, “Exploring epidermal growth factor receptor (EGFR) inhibitor features: the role of fused dioxygenated rings on the quinazoline scaffold” (J Med Chem, 2010).

What all share (format): functional, cell-based
The test system of assay [1] is A-431. The assay is described as follows: Cytotoxicity against human A431 cells after 72 hrs by MTT assay. Conditions: A-431, 72 h. An outline of the steps: (§1)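 MTT proliferation assay after 72 h continuous compound exposure in A431 (EGFR-overexpressing) and NIH3T3 (not expressing EGFR) cells. Highest concentration tested 10 μM, limited by precipitation in culture medium. IC50 not derived when inhibition stayed below 50% at 10 μM. Values are mean ± SD of at least three independent experiments.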

The next assay relates to NIH3T3. The assay is described as follows: Cytotoxicity against mouse NIH/3T3 cells after 72 hrs by MTT assay. Conditions: NIH3T3, 72 h. An outline of the steps: as §1
Assay [2] deals with A-431. The assay is described as follows: Antiproliferative activity against human A431 cells assessed as cell growth at 10 uM pretreated for 24 hrs measured after 68 hrs of drug removel by MTT assay.
Assay [3] relates to A-431. The assay is described as follows: Antiproliferative activity against exogenous EGF-induced human A431 cell growth at 0.1 uM pretreated for 24 hrs measured after 72 hrs of drug removel by MTT assay.

The structures appear in SMILES notation. The source made the active and inactive calls. The rule behind the calls is not given here. Some results are limits rather than exact numbers.

For `FC(F)(F)c1cccc(Nc2ncnc3cc4c(cc23)OCCCO4)c1`, the figures for the IC50 with A-431 [1] and in the assay on NIH3T3 were 4.73 µM and more than 10 µM, respectively. In addition, the outcome in the assay with A-431 [2] was Active.
The matching figures for `Brc1cccc(Nc2ncnc3cc4c(cc23)OCO4)c1`: 7.16 µM, more than 10 µM and “Active”.
On to `Fc1cc(Br)ccc1Nc1ncnc2cc3c(cc12)OCCCO3`, for which the IC50 in the assay with A-431 [1] was more than 10 µM.
Take `Cc1cccc(Nc2ncnc3cc4c(cc23)OCCO4)c1`: the IC50 worked out at 0.67 µM with A-431 [1] and 5.8 µM in the assay on NIH3T3. Moreover, the outcome in the assay with A-431 [2] was Active.
The matching figures for `FC(F)(F)c1cccc(Nc2ncnc3cc4c(cc23)OCCO4)c1`: 0.77 µM, 7.1 µM and “Active”.
Take `Fc1ccc(Nc2ncnc3cc4c(cc23)OCO4)cc1Cl`: in the assay with A-431 [1], the IC50 was more than 10 µM.
`Cc1cccc(Nc2ncnc3cc4c(cc23)OCCCO4)c1`: the IC50 is 6.29 µM with A-431 [1] and more than 10 µM in the assay with NIH3T3. Besides, the result in the assay with A-431 [2] was Active.
For the compound `Cc1cccc(Nc2ncnc3cc4c(cc23)OCO4)c1`, the IC50 is 6.69 µM in the assay on A-431 [1] and more than 10 µM in the assay with NIH3T3. Besides, the result in the assay on A-431 [2] was Active.
`Fc1ccc(Nc2ncnc3cc4c(cc23)OCCO4)cc1Cl` came in with an IC50 with A-431 [1] of more than 10 µM.
With `Fc1ccc(Nc2ncnc3cc4c(cc23)OCCCO4)cc1Cl`, the IC50 in the assay with A-431 [1] was 7.13 µM; in the assay on NIH3T3 it was more than 10 µM. For the same compound, the result with A-431 [2] was Active.
The like results for `Fc1cc(Br)ccc1Nc1ncnc2cc3c(cc12)OCCO3` were, in that order, 6.28 µM, 5.4 µM and “Active”.
`FC(F)(F)c1cccc(Nc2ncnc3cc4c(cc23)OCO4)c1`: the IC50 with A-431 [1] was 8.46 µM; with NIH3T3 it was more than 10 µM. For the same compound, the outcome with A-431 [2] was Active.
The like results for `Brc1cccc(Nc2ncnc3cc4c(cc23)OCCCO4)c1` were, in that order, 8.17 µM, more than 10 µM and “Active”.
`COc1cc2ncnc(Nc3cccc(Br)c3)c2cc1OC` gave an IC50 in the assay with NIH3T3 of more than 10 µM. The outcome in the assay with A-431 [3] was inactive. For the same compound, the result with A-431 [2] was Active.
Turning to `Fc1cc(Br)ccc1Nc1ncnc2cc3c(cc12)OCO3`, the IC50 in the assay with A-431 [1] was more than 10 µM.
As for `Brc1cccc(Nc2ncnc3cc4c(cc23)OCCO4)c1`, the IC50 with A-431 [1] is 0.75 µM; with NIH3T3 it was more than 10 µM. Further, the outcome with A-431 [2] was Active.
